Data on one compound can be found in ChEMBL document CHEMBL4765235, “Discovery of N-[Bis(4-methoxyphenyl)methyl]-4-hydroxy-2-(pyridazin-3-yl)pyrimidine-5-carboxamide (MK-8617), an Orally Active Pan-Inhibitor of Hypoxia-Inducible Factor Prolyl Hydroxylase 1-3 (HIF PHD1-3) for the Treatment of Anemia” (J Med Chem, 2016).

Data set [1] is described as follows: In vivo inhibition of HIF-PHD2 in iv dosed C57BL/6 mouse assessed as minimum effective dose causing increase in serum erythropoietin levels measured after 4 hrs. The following applies: C57BL/6, iv, read-out: MED. It is filed as functional. In outline: (§1)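 Mouse pharmacodynamic EPO assay (MoPED). Compound dosed iv; serum EPO measured 4 hr after dosing and reported in pg/mL. Minimum effective dose is the lowest dose giving EPO elevation.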

Data set [2] is described as follows: In vivo inhibition of HIF-PHD2 in C57BL/6 mouse assessed as serum erythropoietin level at 100 mg/kg, iv measured after 4 hrs. It counts as functional. In outline: as §1
The nature of data set [3]: In vivo inhibition of HIF-PHD2 in C57BL/6 mouse assessed as serum erythropoietin level at 5 mg/kg, iv measured after 4 hrs. It counts as functional. An outline of the steps:
as §1

The nature of data set [4]: In vivo inhibition of HIF-PHD2 in C57BL/6 mouse assessed as serum erythropoietin level at 15 mg/kg, iv measured after 4 hrs. It is filed as functional. In outline: as §1
A short description of data set [5]: In vivo inhibition of HIF-PHD2 in C57BL/6 mouse assessed as serum erythropoietin level at 50 mg/kg, iv measured after 4 hrs. It counts as functional. In outline: as §1
The nature of data set [6]: In vivo inhibition of HIF-PHD2 in C57BL/6 mouse assessed as serum erythropoietin level at 1.5 mg/kg, iv measured after 4 hrs. It is filed as functional. In outline: as §1
Data set [7] addresses Voltage-gated inwardly rectifying potassium channel KCNH2 (Homo sapiens, UniProt Q12809). Nature of the data set: Inhibition of human ERG.
Data set [8] can be described thus: Protein binding in dog plasma assessed as unbound fraction at 1 mg/kg, po or 0.5 mg/kg, iv. It is filed as ADME, organism-based, Canis lupus familiaris. The following applies: read-out: PPB.
Data set [9] in a line: Oral bioavailability in rhesus monkey at 1 mg/kg. The following applies: in vivo. It counts as ADME, organism-based, Macaca mulatta. An outline of the steps: (§2)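 Dog and rhesus monkey dosed 1 mg/kg po and 0.5 mg/kg iv. The iv vehicle was PEG200:12%HPCD:water (30:12:58 v/v/v); the po vehicle was Imwitor:Tween (1:1 w/w). Clearance was measured in plasma. Protein binding was measured in 100% serum.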

Data set [10] in a line: Volume of distribution at steady state in rhesus monkey at 1 mg/kg, po or 0.5 mg/kg, iv. It is filed as ADME, organism-based, Macaca mulatta. The following applies: in vivo, read-out: Vdss. An outline of the steps: as §2
The nature of data set [11]: Half life in rhesus monkey at 1 mg/kg, po or 0.5 mg/kg, iv. It is filed as ADME, organism-based, Macaca mulatta. The following applies: in vivo. An outline of the steps: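 Single-dose PK at 1 mg/kg po and 0.5 mg/kg iv. Mouse clearance is from blood; dog and rhesus clearance is from plasma. Mouse vehicle, both routes: DMSO:PEG400:water (5:40:55, v/v/v). Dog and monkey iv vehicle: PEG200:12%HPCD:water (30:12:58 v/v/v). Dog and monkey po vehicle: Imwitor:Tween (1:1 w/w).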

Another data set concerns the target T1, Cytochrome P450 1A2 (Homo sapiens, UniProt P05177).
T1 sequence (P05177 whole entry): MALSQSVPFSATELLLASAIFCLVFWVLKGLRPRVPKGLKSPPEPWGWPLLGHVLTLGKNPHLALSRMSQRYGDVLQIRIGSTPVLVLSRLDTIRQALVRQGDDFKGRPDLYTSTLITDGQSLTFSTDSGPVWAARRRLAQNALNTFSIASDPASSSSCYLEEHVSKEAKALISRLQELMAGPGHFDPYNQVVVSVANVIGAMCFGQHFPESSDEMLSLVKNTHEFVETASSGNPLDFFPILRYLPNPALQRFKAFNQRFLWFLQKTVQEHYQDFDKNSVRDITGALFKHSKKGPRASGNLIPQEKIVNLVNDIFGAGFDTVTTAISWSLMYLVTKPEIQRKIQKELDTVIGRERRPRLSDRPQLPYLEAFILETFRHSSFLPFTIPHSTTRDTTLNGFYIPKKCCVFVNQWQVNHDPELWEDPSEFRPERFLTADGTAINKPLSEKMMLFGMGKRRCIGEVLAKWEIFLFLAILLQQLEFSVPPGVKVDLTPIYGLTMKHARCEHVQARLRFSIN
The data set can be described thus: Inhibition of CYP1A2 (unknown origin). It counts as ADME.

Another data set has as its target T2, Cytochrome P450 2C8 (Homo sapiens, UniProt P10632).
T2 sequence (P10632 whole entry): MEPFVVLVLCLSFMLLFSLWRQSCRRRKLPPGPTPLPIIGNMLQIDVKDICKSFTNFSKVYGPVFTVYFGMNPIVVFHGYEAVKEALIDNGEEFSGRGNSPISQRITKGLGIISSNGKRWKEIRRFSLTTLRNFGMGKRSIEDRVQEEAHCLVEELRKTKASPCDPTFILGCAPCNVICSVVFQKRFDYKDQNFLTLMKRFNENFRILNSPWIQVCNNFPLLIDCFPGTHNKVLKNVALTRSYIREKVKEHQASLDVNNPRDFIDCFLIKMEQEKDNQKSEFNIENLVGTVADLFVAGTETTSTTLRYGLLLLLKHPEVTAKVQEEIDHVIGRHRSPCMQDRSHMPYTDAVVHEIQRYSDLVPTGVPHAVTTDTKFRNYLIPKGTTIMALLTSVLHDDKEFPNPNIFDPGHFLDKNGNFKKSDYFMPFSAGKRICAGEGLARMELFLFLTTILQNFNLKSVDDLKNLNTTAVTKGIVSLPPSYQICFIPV
The data set can be described thus: Reversible inhibition of CYP2C8 (unknown origin). It is filed as ADME.

A short description of data set [12]: Metabolic stability in dog liver microsomes assessed as metabolic turnover at 10 uM measured after 60 mins in presence of NADPH. It counts as ADME, Canis lupus familiaris, Microsome. The following applies: read-out: Drug metabolism. An outline of the steps: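 Tritiated compound incubated with liver microsomes with NADPH added; metabolic turnover monitored.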

Data set [13] is described as follows: Oral bioavailability in C57BL/6J mouse at 1 mg/kg. It is filed as ADME, organism-based. The following applies: in vivo. In outline:
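C57BL/6J mice dosed 1 mg/kg po and 0.5 mg/kg iv, both in DMSO:PEG400:water (5:40:55, v/v/v).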

A short description of data set [14]: Plasma clearance in dog at 1 mg/kg, po or 0.5 mg/kg, iv. It is filed as ADME, organism-based, Canis lupus familiaris. In outline:
as §2

Data set [15] can be described thus: Drug recovery in fasted bile-duct cannulated Sprague-Dawley rat bile at 5 mg/kg, po using [3H]-labeled compound measured after 48 hrs. It counts as ADME, organism-based. The following applies: in vivo.
A short description of data set [16]: Drug recovery in fasted bile-duct cannulated Sprague-Dawley rat feces at 5 mg/kg, po using [3H]-labeled compound measured after 48 hrs. The following applies: in vivo. It is filed as ADME, organism-based.
A short description of data set [17]: Drug recovery in fasted bile-duct cannulated Sprague-Dawley rat urine assessed as metabolically unchanged parent compound at 5 mg/kg, po using [3H]-labeled compound measured after 48 hrs. It is filed as ADME, organism-based. The following applies: in vivo.
The nature of data set [18]: Cmax in Sprague-Dawley rat at 5 mg/kg, po administered as single dose measured at 6 hrs. The following applies: in vivo. Also on record: route oral, dose 5 mg/kg, time 6 hrs. It counts as ADME, organism-based.
Data set [19] in a line: Toxicity in Sprague-Dawley rat assessed as change in hemoglobin levels at 1.5 mg/kg, po QD administered for 4 weeks and measured post last dose. It is filed as organism-based. The following applies: in vivo, 672 h.
A further data set is filed under the species Mus musculus. The following applies: C57BL/6, dose 5-15 mg/kg, time 2.0 day.
For another data set, the species on record is Rattus norvegicus. The following applies: Sprague-Dawley, dose 15.0 mg/kg.
Data set [20] addresses Hypoxia-inducible factor 1-alpha inhibitor (Homo sapiens) (UniProt Q9NWT6). Nature of the data set: Inhibition of FIH (unknown origin) using 2-oxoglutarate and biotinyl-SMDESGLPQLTSYDAEVNAPIQGSRNLLQGEELLR CAD peptide as substrate preincubated for 10 mins followed by substrate addition and measured after 1 hr by RapidFire Mass spectrometry.

Each structure is given as a SMILES string. pIC50: −log10 of the molar value. The source made the active and inactive calls.

In general, pIC50 refers to −log10 of the IC50, conventionally taken in molar units. The term bioavailability denotes dose-corrected exposure relative to a reference, in per cent. As usually defined, the half-life is the time needed for the level to fall by half in the phase considered. Broadly, the Cmax is the maximum level reached in the sampled fluid or tissue.

Chain of Voltage-gated inwardly rectifying potassium channel KCNH2 (Q12809 whole entry): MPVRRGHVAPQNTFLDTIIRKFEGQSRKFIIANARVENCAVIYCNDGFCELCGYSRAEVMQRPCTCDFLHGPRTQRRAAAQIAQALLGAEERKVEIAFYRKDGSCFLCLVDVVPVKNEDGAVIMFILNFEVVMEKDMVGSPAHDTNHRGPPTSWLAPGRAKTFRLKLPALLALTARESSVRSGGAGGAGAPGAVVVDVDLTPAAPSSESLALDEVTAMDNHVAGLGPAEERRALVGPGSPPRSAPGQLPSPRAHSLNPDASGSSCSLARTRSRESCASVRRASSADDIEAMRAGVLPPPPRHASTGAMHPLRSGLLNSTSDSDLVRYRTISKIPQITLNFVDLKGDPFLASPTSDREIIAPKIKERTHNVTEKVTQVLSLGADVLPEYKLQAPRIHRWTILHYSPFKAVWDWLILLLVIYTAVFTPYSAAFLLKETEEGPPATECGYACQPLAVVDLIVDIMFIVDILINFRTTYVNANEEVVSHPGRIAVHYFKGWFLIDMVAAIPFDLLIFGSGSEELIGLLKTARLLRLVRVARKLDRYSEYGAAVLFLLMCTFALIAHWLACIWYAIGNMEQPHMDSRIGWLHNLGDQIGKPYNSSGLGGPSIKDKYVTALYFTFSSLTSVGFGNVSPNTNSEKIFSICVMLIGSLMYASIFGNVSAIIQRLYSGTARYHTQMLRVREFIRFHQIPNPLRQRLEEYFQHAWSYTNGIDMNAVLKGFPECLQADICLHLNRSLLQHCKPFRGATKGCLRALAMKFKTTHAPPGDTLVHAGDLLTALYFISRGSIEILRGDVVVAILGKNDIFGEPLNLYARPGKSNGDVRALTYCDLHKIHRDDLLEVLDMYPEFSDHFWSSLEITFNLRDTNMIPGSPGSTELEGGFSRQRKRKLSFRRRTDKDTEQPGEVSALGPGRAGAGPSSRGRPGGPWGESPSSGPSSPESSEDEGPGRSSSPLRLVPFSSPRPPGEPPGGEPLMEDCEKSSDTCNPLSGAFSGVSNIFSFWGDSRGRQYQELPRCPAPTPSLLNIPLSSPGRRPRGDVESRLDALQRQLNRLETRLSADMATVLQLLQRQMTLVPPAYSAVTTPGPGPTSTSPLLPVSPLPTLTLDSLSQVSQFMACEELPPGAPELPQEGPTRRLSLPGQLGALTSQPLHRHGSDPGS

Consider `COc1ccc(C(NC(=O)c2cnc(-c3cccnn3)nc2O)c2ccc(OC)cc2)cc1`, for which the minimal effective dose in [1] came to 1.5 mg/kg. The Activity is 27000 pg/mL in data set [2]; 6200 pg/mL in [3]; 12000 pg/mL in data set [4]; 18000 pg/mL in data set [5]; 360 pg/mL in data set [6]; 1 g/dL in [19]. Further, the negative logarithm of the IC50 (pIC50) was below 4.52 in data set [7], below 4.22 on Cytochrome P450 1A2, 5.80 at Cytochrome P450 2C8 and 4.74 in [20]. Also, in [8], the fraction unbound is 0.01. The bioavailability in data set [9] was 52%; in data set [13] it was 6.3%. In data set [10], the Vd is 0.1 L/kg. Also, the half-life in [11] was 10 h. In addition, the metabolised at 1 h, 10 µM in data set [12] is below 10%. In addition, in [14], the clearance turned out to be 4.2 mL/h/kg. The Drug recovery in [15] was 12%; in data set [16] it was 39%; in [17], below 10%. The same compound displayed a Cmax in data set [18] of 14 µM. The inhibition entry in the data set listed under Mus musculus and in the data set listed under Rattus norvegicus was “Active” in each case.
